From PubChem
SENP6 block – SENP6 protease inhibitors, primary screen, biochemical, luminescence, uHTS; Recombinant SENP6 catalytic domain, aminoluciferin luminescence; inhibition, % at 10 µM; 330,000 compounds, 1.8% hits;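 active means inhibition above about 50% at the single tested dose, limit read from the data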;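 further: plate controls were DMSO wells with enzyme for no effect and DMSO wells lacking enzyme for full effect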
Apaf1 inhib – inhibitors of human Apaf-1 apoptosome, primary screen, biochemical, DEVD-Rh110 fluorescence, uHTS. reconstituted apoptosome caspase-3 activity. 330,000 compounds, 0.71% hits. inhibition, % at 20 µM. AID 489030, 2010. Apoptotic protease-activating factor 1 (Homo sapiens), O14727; active means inhibition of at least 40% at 20 µM;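 further: plate controls were DMSO wells for no effect and DEVD-CHO caspase inhibitor wells for full effect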
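Material: cell-free apoptosome with Apaf-1, procaspase-3 and caspase-9; Buffer or medium: Hepes pH 7.5 with detergent and BSA; Reagent: cytochrome c trigger plus (Z-DEVD)2-Rh110 caspase-3 substrate; Times: compound with Apaf-1, dATP, procaspase-3 30 min, then 50 min reaction, room temperature; Technique: Rh110 fluorescence intensity.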
SENP8 block-1 – SENP8 protease inhibitors, primary screen, biochemical, luminescence; Sentrin-specific protease 8 (Homo sapiens), Q96LD8; purified SENP8, Z-RLRGG-aminoluciferin cleavage; inhibition, % at 10 µM; 330,000 compounds, 1.2% hits; in the data active means inhibition above about 50%
Target sequence (Q96LD8 whole entry, looked up): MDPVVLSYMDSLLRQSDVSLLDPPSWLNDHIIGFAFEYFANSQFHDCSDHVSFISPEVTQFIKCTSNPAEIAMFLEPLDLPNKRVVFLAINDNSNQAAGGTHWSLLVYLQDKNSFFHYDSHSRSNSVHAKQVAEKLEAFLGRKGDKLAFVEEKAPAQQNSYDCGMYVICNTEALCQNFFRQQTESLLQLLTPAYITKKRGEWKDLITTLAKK
SENP8 block-2 – human SENP8 protease inhibitors, primary screen, biochemical, fluorescence, Nedd8 protein substrate, uHTS; Sentrin-specific protease 8 (Homo sapiens), Q96LD8; recombinant SENP8; inhibition, % at 20 µM; 360,000 compounds, 0.64% hits; AID 602440, 2012; in the data active means inhibition mostly above about 40%, no sharp cut-off; inactive means mostly below about 27%
SENP7 block – SENP7 protease inhibitors, primary screen, biochemical, luminescence, uHTS; Sentrin-specific protease 7 (Homo sapiens), Q9BQF6; recombinant SENP7, Z-RLRGG-aminoluciferin luminescence, 40 min; inhibition, % at 5 µM; 330,000 compounds, 1.5% hits; AID 434973, 2010;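 active means inhibition above about 50% at the single test dose, limit read from the data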;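 further: plate controls were DMSO with enzyme for no effect and no enzyme buffer wells for full effect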
UBC13 polyUb – UBC13 polyubiquitin chain formation inhibitors, primary screen, biochemical, TR-FRET, uHTS. Ubiquitin-conjugating enzyme E2 N (Homo sapiens), P61088. 330,000 compounds, 0.47% hits. inhibition, % at 20 µM; in the data active means inhibition above about 45%, passing the limit was not always enough
Target sequence (P61088 whole entry, looked up): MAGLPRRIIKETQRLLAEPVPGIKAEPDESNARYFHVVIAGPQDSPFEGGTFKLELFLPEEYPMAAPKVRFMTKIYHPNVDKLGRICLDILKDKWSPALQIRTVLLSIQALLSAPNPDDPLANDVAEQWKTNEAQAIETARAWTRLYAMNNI
SENP8 conf-1 – SENP8 protease inhibitors, retest, confirmation, biochemical, luminescence, single concentration; shares compounds with SENP7 block; Recombinant SENP8, Z-RLRGG-aminoluciferin luminescence, 60 min; inhibition, % at 12.5 µM; 6,200 compounds, 40% hits; AID 488912, 2010;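 active means mean inhibition across replicates above about 50%, limit read from the data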
SENP6 conf – SENP6 protease inhibitors, confirmation, biochemical, luminescence, single concentration. 6,200 compounds, 58% hits. inhibition, % at 12.5 µM. shares compounds with SENP7 block. recombinant SENP6, Z-RLRGG-aminoluciferin luminescence. AID 488915, 2010
SENP7 conf – SENP7 protease inhibitors, retest, confirmation, biochemical, luminescence, single concentration. shares compounds with SENP7 block. inhibition, % at 12.5 µM. AID 488917, 2010. recombinant SENP7, Z-RLRGG-aminoluciferin luminescence, 40 min. 6,200 compounds, 69% hits
Casp3 SENP sel – caspase-3 protease inhibitors, confirmation, selectivity assay for SENP inhibitor project, biochemical, single concentration; shares compounds with SENP7 block; purified caspase-3, Z-DEVD-aminoluciferin luminescence, 60 min; inhibition, % at 12.5 µM; 6,200 compounds, 60% hits;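 active means mean inhibition above about 50%, limit read from the data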;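 further: plate controls were enzyme with DMSO for no effect and wells without caspase-3 for full effect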
Target sequence (P42574 28-227 limits assumed): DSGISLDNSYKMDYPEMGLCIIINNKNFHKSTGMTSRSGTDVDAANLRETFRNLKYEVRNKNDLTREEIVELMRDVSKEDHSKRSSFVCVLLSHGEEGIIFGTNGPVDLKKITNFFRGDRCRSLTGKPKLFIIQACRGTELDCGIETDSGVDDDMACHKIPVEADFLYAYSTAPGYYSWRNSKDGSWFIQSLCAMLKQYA
SENP luc ctr – luminescence interference (SENP counter-screen) | 6,200 compounds, 39% hits | AID 488919 | shares compounds with SENP7 block | Pre-incubated SENP8/Z-RLRGG-aminoluciferin, luciferase luminescence interference | inhibition, % at 12.5 µM;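 active means mean inhibition above about 50% when retested at one dose, limit read from the data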;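 further: plate controls were DMSO wells with completed reaction for no effect and substrate without enzyme for full effect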
Apaf-1 inh conf – Apaf-1 inhibitors, single-dose retest, confirmation, biochemical, fluorescence, DEVD-Rh110, 20 µM | 1,800 compounds, 25% hits | inhibition, % at 20 µM | shares compounds with Apaf1 inhib | AID 504614, 2011 | reconstituted apoptosome, caspase-3 DEVD-Rh110 fluorescence;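 active means mean inhibition of at least 40% at 20 µM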;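 further: plate controls were DMSO wells for no effect and DEVD-CHO caspase inhibitor control wells for full effect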
Rh110 interf inh – Rh110 fluorescence interference by putative Apaf-1 inhibitors, confirmation, artefact control for Apaf-1 inhibitor project, biochemical, 20 µM | shares compounds with Apaf1 inhib | quenched caspase reaction | 1,800 tested, under 10 active | AID 504615, 2011 | activation (fluorescence interference), % at 20 µM;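 active means signal rise of 40% or more at 20 µM, treated as a fluorescence artifact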
Fluor interf inh – fluorescence interference of Apaf-1 inhibitor hits, dose response, artefact control for Apaf-1 inhibitor project; shares compounds with Apaf1 inhib; fluorescence interference counterscreen, Apaf-1 assay format; IC50, µM; 460 tested, under 10 active; call rule not given here
SENP8 conf-2 – human SENP8 protease inhibitors, confirmation, biochemical, Nedd8 protein substrate, single concentration | shares compounds with SENP8 block-2 | purified SENP8, Nedd8-AMC/pro-Nedd8 cleavage fluorescence, 30 min | inhibition, % at 25 µM | 1,400 compounds, 15% hits | AID 624319, 2012; in the data active means inhibition mostly above about 39%, no sharp cut-off; inactive means mostly below about 34%
Numbers without * were called inactive. Only some compounds are listed: those with a hit (about 3% of all), similar ones and a draw of the others.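 How the source made its calls, unless noted: active means mean inhibition above about 50% in the one-dose retest (limit read from the data); inactive means the rest.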

Results for COCCCn1c(N)c(C(=O)NCc2ccco2)c2nc3ccccc3nc21 ?
SENP6 block: 92.8*; Apaf1 inhib: 94.6*; SENP8 block-1: 90.5*; SENP7 block: 87.0*; UBC13 polyUb: -18.2; SENP8 conf-1: 15.3; SENP6 conf: 26.1; SENP7 conf: 17.2; Casp3 SENP sel: -1.3; SENP luc ctr: -0.8; Apaf-1 inh conf: 19.2; Rh110 interf inh: 6.9

Results for CCC(C)OC(=O)c1c(N)n(Cc2cccs2)c2nc3ccccc3nc12 (stereo not given) ?
SENP6 block: -13.5; Apaf1 inhib: 11.6; SENP8 block-1: -2.7; SENP8 block-2: -272.7; SENP7 block: 0.8; UBC13 polyUb: 21.6

Results for CC(Cc1ccc(O)cc1)NCC(O)c1ccc(O)c(O)c1 (stereo not given) ?
SENP8 block-2: 23.6

What do the screens show for `CCC(C)NC(=O)c1c(N)n(CCCOC)c2nc3ccccc3nc12` (stereo not given)?
SENP6 block: 86.4*; Apaf1 inhib: 90.9*; SENP8 block-1: 92.0*; SENP8 block-2: -265.3; SENP7 block: 89.8*; UBC13 polyUb: -8.3; SENP8 conf-1: 40.3; SENP6 conf: 83.0*; SENP7 conf: 74.3*; Casp3 SENP sel: 16.5; SENP luc ctr: 17.9; Apaf-1 inh conf: 59.4*; Rh110 interf inh: 8.8; Fluor interf inh: >100

How did CCc1ccccc1NC(=O)N1C[C@H]2C[C@@H](C1)c1cccc(=O)n1C2 do in these assays?
SENP6 block: 4.5; Apaf1 inhib: -9.0; SENP8 block-1: 2.0; SENP8 block-2: 12.0; SENP7 block: 3.5; UBC13 polyUb: 6.7

Results for COCCCn1c(N)c(C(=O)Nc2sc3c(c2C(=O)OC)CCCC3)c2nc3ccccc3nc21 ?
SENP6 block: 91.4*; Apaf1 inhib: 90.2*; SENP8 block-1: 88.8*; SENP8 block-2: -269.3; SENP7 block: 71.2*; UBC13 polyUb: -21.6; SENP8 conf-1: 1.4; SENP6 conf: 6.6; SENP7 conf: 16.4; Casp3 SENP sel: 7.4; SENP luc ctr: 3.4; Apaf-1 inh conf: 26.0; Rh110 interf inh: 9.8

How did O=c1[nH]c(=S)[nH]c(O)c1N=Nc1ccc2c(c1)OCCO2 do in these assays?
SENP6 block: 91.5*; Apaf1 inhib: -6.3; SENP8 block-1: 87.0*; SENP8 block-2: 41.8*; SENP7 block: 92.1*; UBC13 polyUb: -386.0; SENP8 conf-1: 1.2; SENP6 conf: 24.7; SENP7 conf: 55.0*; Casp3 SENP sel: 64.2*; SENP luc ctr: -1.1; SENP8 conf-2: 5.8

What do the screens show for `CCC(C)NC(=O)c1c(N)n(CC2CCCO2)c2nc3ccccc3nc12` (stereo not given)?
SENP6 block: 87.6*; Apaf1 inhib: 94.5*; SENP8 block-1: 83.0*; SENP8 block-2: -270.4; SENP7 block: 71.8*; UBC13 polyUb: 13.9; SENP8 conf-1: 7.3; SENP6 conf: 40.7; SENP7 conf: 33.9; Casp3 SENP sel: 9.2; SENP luc ctr: 5.8; Apaf-1 inh conf: 55.5*; Rh110 interf inh: 12.5; Fluor interf inh: >100

What do the screens show for `O=NN1CCCCC1`?
SENP6 block: -2.2; Apaf1 inhib: 26.8; SENP8 block-1: 9.0; SENP8 block-2: 3.7; SENP7 block: 4.7; UBC13 polyUb: 6.0

What do the screens show for `C[C@H]1CCC/C=C/[C@@H]2C[C@H](O)C[C@H]2[C@@H](O)/C=C/C(=O)O1`?
SENP8 block-2: 3.5

Results for COc1cc2c(cc1O)[C@@H]1Cc3ccc(OC)c(O)c3CN1CC2 ?
SENP6 block: 73.6*; Apaf1 inhib: 93.0*; SENP8 block-1: 64.3*; SENP8 block-2: 80.0*; SENP7 block: 49.4; UBC13 polyUb: -29.9; SENP8 conf-1: 9.5; SENP6 conf: 29.4; SENP7 conf: 16.9; Casp3 SENP sel: 6.0; SENP luc ctr: 3.5; Apaf-1 inh conf: 58.3*; Rh110 interf inh: -4.0; Fluor interf inh: >100

What do the screens show for `CC(C)(C)C(=O)C(Oc1ccc(Cl)cc1)n1cncn1` (stereo not given)?
SENP8 block-2: 11.0
